According to ChEMBL document CHEMBL4190353, “Synthesis, structure-activity relationships and preliminary mechanism of action of novel water-soluble 4-quinolone-3-carboxamides as antiproliferative agents” (Eur J Med Chem, 2017):
pIC50: −log10 of the molar value. Active and inactive are the calls of the source. The calls are words filed in the database; no cut-off is given here.

Key:
HCT-116 [1] = assay: […] of ROS generation in human HCT116 cells pre-treated with 7.5 mM GSH for […] followed by 8 uM compound addition and further incubated for 24 hrs by H2DCFDA dye based flow cytometry; assay type: functional, cell-based
Method in brief: (§1)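 HCT116 cells pre-treated 5 h with H2O, 7.5 mM L-NAC or 7.5 mM GSH, then exposed to compound for 24 h. Cells collected, washed twice in PBS, and resuspended in serum-free McCoy's 5A with 10 nM H2DCFDA for 20 min at 37 °C in the dark. After two PBS washes, relative ROS measured by flow cytometry.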

HCT-116 [2] = assay: Induction of apoptosis in human HCT116 cells assessed as late apoptotic cells level at 2 uM incubated for 24 hrs by Annexin V-FITC/PI staining based cytometry (reference value: 0.5%); assay type: functional
PC-3 = assay: Cytotoxicity against human PC3 cells assessed as reduction in cell viability incubated for 24 hrs by MTT assay; assay type: functional, cell-based; conditions: PC-3, 24 h
Method in brief: (§2)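 Cells were kept in McCoy's 5A with 10% fetal bovine serum, streptomycin and 100 units·mL⁻¹ penicillin at 37 °C under 5% CO₂/95% air. Viability was read by MTT optical density. IC50 is the concentration that lowers optical density by 50% relative to untreated cells. Values are means with SD of at least three independent determinations.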

RKO [3] = assay: Cytotoxicity against human RKO cells assessed as reduction in cell viability incubated for 24 hrs by CCK8 assay; assay type: functional, cell-based
Method in brief: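 Cells were seeded at 3×10^4 per well, grown 24 h, then exposed to increasing concentrations for 24 h. CCK-8 reagent was added for 1 h at 37 °C and absorbance was read at 450 nm. Cells were kept in McCoy's 5A with 10% FBS, and n=3.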

HCT-116 [4] = assay: Induction of apoptosis in human HCT116 cells assessed as late apoptotic cells level pre-incubated with 20 uM pan-caspase inhibitor Z-VAD-FMK for 5 hrs followed by compound addition and further incubated for 48 hrs by Annexin V-FITC/PI staining based cytometry (reference value: 0.0%); assay type: functional; parameters: scale not given: the % may be the effect or the level left
HCT-116 [5] = assay: […] of ROS generation in human HCT116 cells at 8 uM incubated for 24 hrs by H2DCFDA dye based flow cytometry; assay type: functional, cell-based; method in brief: as §1
HCT-116 [6] = assay: Induction of apoptosis in Bax-/- human HCT116 cells assessed as viable cells level incubated for 48 hrs by Annexin V-FITC/PI staining based cytometry (reference value: 92.9%); assay type: functional
Method in brief: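 Cells were plated at 5×10^5 per well and treated once 80% confluent. After trypsinisation and two washes in ice-cold PBS (pH 7.4), cells were stained with Annexin V-FITC and PI for 15 min at room temperature in the dark. Analysis was by flow cytometry. The legend gives vehicle or 4 µM for the p53-/- and Bax-/- lines.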

HEp-2 = assay: Cytotoxicity against human Hep2 cells assessed as reduction in cell viability incubated for 24 hrs by MTT assay; assay type: functional, cell-based; conditions: HEp-2, 24 h; method in brief: as §2
HeLa = assay: Cytotoxicity against human HeLa cells assessed as reduction in cell viability incubated for 24 hrs by MTT assay; assay type: functional, cell-based; method in brief: as §2
HCT-116 [7] = assay: Induction of apoptosis in human HCT116 cells assessed as necrotic cells level at 2 uM incubated for 24 hrs by Annexin V-FITC/PI staining based cytometry (reference value: 1.6%); assay type: functional
HCT-116 [8] = assay: Induction of apoptosis in human HCT116 cells assessed as necrotic cells level pre-incubated with 20 uM pan-caspase inhibitor Z-VAD-FMK for 5 hrs followed by compound addition and further incubated for 48 hrs by Annexin V-FITC/PI staining based cytometry (reference value: 0.2%); assay type: functional; parameters: scale not given: the % may be the effect or the level left
HepG2 = assay: Cytotoxicity against human HepG2 cells assessed as reduction in cell viability incubated for 24 hrs by MTT assay; assay type: functional, cell-based; conditions: HepG2, 24 h; method in brief: as §2
HCT-116 [9] = assay: Induction of apoptosis in human HCT116 cells assessed as subG1 phase cells level at 4 uM incubated for 24 hrs by […]PI staining based cytometry (reference value: 1%); assay type: functional
Method in brief: (§3)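 Cells were treated for 24 h, then fixed in 75% ethanol at -20 °C overnight. RNA was digested with 0.2 mg/mL RNase A for 30 min at 37 °C. Cells were stained with 50 µg/mL PI for 30 min in the dark, and DNA content was read by flow cytometry.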

HCT-8 = assay: Cytotoxicity against human HCT8 cells assessed as reduction in cell viability incubated for 24 hrs by MTT assay; assay type: functional, cell-based; conditions: HCT-8, 24 h; method in brief: as §2
RKO [10] = assay: Inhibition of colony formation of human RKO cells incubated for 24 hrs by crystal violet staining based photography; assay type: functional, cell-based
Method in brief: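 Cells (HCT116, RKO, HCT116 p53-/-, HCT116 Bax-/-) seeded at 300 per well in 12-well plates for 48 h, then treated 24 h. Drug medium replaced with fresh medium; about 10 days later colonies stained 15 min with crystal violet, photographed and counted. Run in triplicate.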

HCT-116 [11] = assay: Induction of apoptosis in human HCT116 cells assessed as G1 phase cells level at 2 uM incubated for 24 hrs by […]PI staining based cytometry (reference value: 65.2%); assay type: functional; method in brief: as §3
HCT-116 [12] = assay: Induction of apoptosis in Bax-/- human HCT116 cells assessed as early apoptotic cells level pre-incubated with 20 uM pan-caspase inhibitor Z-VAD-FMK for 5 hrs followed by compound addition and further incubated for 48 hrs by Annexin V-FITC/PI staining based cytometry (reference value: 6.8%); assay type: functional; parameters: scale not given: the % may be the effect or the level left
HCT-116 [13] = assay: Induction of apoptosis in human HCT116 cells assessed as increase in cleaved PARP level at 2 uM incubated for 24 hrs by Western blot method; assay type: functional, cell-based
Method in brief: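 Lysates were made in SDS buffer (2% SDS, 50 mM Tris-HCl pH 6.8) and quantified by BCA. Equal protein was run on 10% SDS-PAGE and transferred to PVDF. Membranes were blocked in 5% milk, probed overnight at 4 °C for cleaved PARP (1:1000) with GAPDH (1:5000), and detected with HRP secondary antibody and ECL.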

HCT-116 [14] = assay: Induction of apoptosis in human HCT116 cells assessed as viable cells level at 2 uM incubated for 24 hrs by Annexin V-FITC/PI staining based cytometry (reference value: 96.6%); assay type: functional
[15] = Solubility in water; assay type: physicochemical
HCT-116 [16] = assay: Induction of apoptosis in human HCT116 cells assessed as early apoptotic cells level at 2 uM incubated for 24 hrs by Annexin V-FITC/PI staining based cytometry (reference value: 1.3%); assay type: functional
HCT-116 [17] = assay: Induction of apoptosis in human HCT116 cells assessed as late apoptotic cells level incubated for 48 hrs by Annexin V-FITC/PI staining based cytometry (reference value: 0.0%); assay type: functional
HCT-116 [18] = assay: Induction of apoptosis in human HCT116 cells assessed as increase in cleaved PARP level pre-incubated with 20 uM pan-caspase inhibitor Z-VAD-FMK for 5 hrs followed by compound addition and further incubated for 48 hrs by Western blot method; assay type: functional, cell-based
Method in brief: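 Cells were pretreated for 5 h with DMSO or 20 µM Z-VAD-FMK before compound exposure. Lysates were made in SDS buffer and quantified by BCA. Proteins were run on 10% SDS-PAGE, transferred to PVDF, and probed with cleaved PARP (1:1000) and GAPDH (1:5000) loading control, with ECL detection.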

In the case of `CCN(CC)CCCNC(=O)c1cn(CCCc2ccccc2)c2cc(Cl)ccc2c1=O.Cl`, the inhibition (HCT-116 [1]) was “inactive”, the Activity (HCT-116 [2]) was 1.5% and the pIC50 (PC-3) was 5.19. The pIC50 (RKO [3]) was 5.31, the “growth inhibition (GI)” value (RKO [3]) was “Dose-dependent effect” and the Activity (HCT-116 [4]) was 2%. For the same compound, the inhibition (HCT-116 [5]) was “Active”, the Activity (HCT-116 [6]) was 65.1% and the pIC50 (HEp-2) was 5.45. For the same compound, the pIC50 (HeLa) was 5.45, the Activity (HCT-116 [7]) was 1% and the Activity (HCT-116 [8]) was 3.5%. For the same compound, the pIC50 (HepG2) was 5.40, the Activity (HCT-116 [9]) was 14.2% and the pIC50 (HCT-8) was 5.17. The inhibition (RKO [10]) was “Dose-dependent effect”, the Activity (HCT-116 [11]) was 46.7% and the Activity (HCT-116 [12]) was 10.2%. The Activity (HCT-116 [13]) was “Active”, the Activity (HCT-116 [14]) was 79.3% and the solubility [15] was greater than 10000 µg/mL. For the same compound, the Activity (HCT-116 [16]) was 18.2%, the Activity (HCT-116 [17]) was 3.2% and the Activity (HCT-116 [18]) was “inactive”.
